Data as given in ChEMBL document CHEMBL3102784, “Salicylanilide diethyl phosphates: synthesis, antimicrobial activity and cytotoxicity” (Bioorg Med Chem, 2014).
pIC50: −log10 of the molar value. ≈ marks a conversion by molar mass, not a printed value. Calls of active or inactive are those of the source. No cut-off for these calls is given here.

How the values were obtained:
Candida tropicalis = assay: Antifungal activity against Candida tropicalis 156 at 500 micromol/L after 24 to 48 hrs by broth microdilution method; assay type: functional, organism-based
In short: (§1)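 Broth microdilution in RPMI 1640 with glutamine, fluconazole as reference. For yeasts, MIC is ≥80% growth reduction (IC80) versus control. For filamentous fungi, the value is expressed as IC50. Readings at 24 and 48 h.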

Klebsiella pneumoniae [1] = assay: Antibacterial activity against Klebsiella pneumoniae D 11750/08 at 500 micromol/L after 24 to 48 hrs by broth microdilution method; assay type: functional, organism-based
In short: (§2)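 Broth microdilution in Mueller–Hinton broth, compounds dissolved in DMSO, tested over a dilution series from 500 downward. MIC taken as ≥95% growth reduction (IC95) versus drug-free control. Benzylpenicillin comparator. Readings at 24 and 48 h.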

Escherichia coli = assay: Antibacterial activity against Escherichia coli CCM 4517 at 500 micromol/L after 24 to 48 hrs by broth microdilution method; assay type: functional, organism-based; in short: as §2
Pichia kudriavzevii [2] = assay: Antifungal activity against Candida krusei E28 after 48 hrs by broth microdilution method; assay type: functional; conditions: E28, 48 h; in short: as §1
Staphylococcus aureus [3] = assay: Antibacterial activity against methicillin-resistant Staphylococcus aureus H 5996/08 after 24 hrs by broth microdilution method; assay type: functional; conditions: H 5996/08, 24 h; in short: as §2
Lichtheimia corymbifera [4] = assay: Antifungal activity against Absidia corymbifera 272 after 24 hrs by broth microdilution method; assay type: functional; conditions: Lichtheimia corymbifera, 272, 24 h; in short: as §1
Trichosporon asahii [5] = assay: Antifungal activity against Trichosporon asahii 1188 after 48 hrs by broth microdilution method; assay type: functional; conditions: Trichosporon asahii, 1188, 48 h; in short: as §1
[6] = tested on: Trichophyton mentagrophytes; assay: Antifungal activity against Trichophyton mentagrophytes 445 after 120 hrs by broth microdilution method; assay type: functional; conditions: Trichophyton mentagrophytes, 445, 120 h
In short: (§3)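 Filamentous dermatophyte tested by broth microdilution in RPMI 1640 with glutamine, fluconazole as reference. Value expressed as IC50 relative to growth control. Read at 72 and 120 h.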

Enterococcus sp. = assay: Antibacterial activity against Enterococcus sp. J 14365/08 at 500 micromol/L after 24 to 48 hrs by broth microdilution method; assay type: functional, organism-based; in short: as §2
[7] = tested on: Trichophyton mentagrophytes; assay: Antifungal activity against Trichophyton mentagrophytes 445 after 72 hrs by broth microdilution method; assay type: functional; conditions: Trichophyton mentagrophytes, 445, 72 h; in short: as §3
Lichtheimia corymbifera [8] = assay: Antifungal activity against Absidia corymbifera 272 after 48 hrs by broth microdilution method; assay type: functional; conditions: Lichtheimia corymbifera, 272, 48 h; in short: as §1
Staphylococcus aureus [9] = assay: Antibacterial activity against methicillin-resistant Staphylococcus aureus H 5996/08 after 48 hrs by broth microdilution method; assay type: functional; conditions: H 5996/08, 48 h; in short: as §2
Pichia kudriavzevii [10] = assay: Antifungal activity against Candida krusei E28 after 24 hrs by broth microdilution method; assay type: functional; conditions: E28, 24 h; in short: as §1
Trichosporon asahii [11] = assay: Antifungal activity against Trichosporon asahii 1188 after 24 hrs by broth microdilution method; assay type: functional; conditions: Trichosporon asahii, 1188, 24 h; in short: as §1
Mycobacterium kansasii [12] = assay: Antimycobacterial activity against Mycobacterium kansasii My 235/80 after 21 days; assay type: functional; conditions: My 235/80, 504 h
In short: (§4)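 Micromethod MIC in Šula's semisynthetic medium at 37 °C. Compounds added in DMSO at 1000 down to 0.032 µmol/L. Isoniazid standard in sterile water at 0.5–250 µmol/L. Inocula: H37Rv 10^3, M. avium 10^5, M. kansasii 10^4. Read at 14 and 21 d, plus 7 d for M. kansasii.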

[13] = tested on: Staphylococcus epidermidis; assay: Antibacterial activity against Staphylococcus epidermidis H 6966/08 after 48 hrs by broth microdilution method; assay type: functional; conditions: H 6966/08, 48 h; in short: as §2
Staphylococcus aureus [14] = assay: Antibacterial activity against Staphylococcus aureus CCM 4516/08 after 48 hrs by broth microdilution method; assay type: functional; conditions: CCM 4516/08, 48 h; in short: as §2
Candida albicans [15] = assay: Antifungal activity against Candida albicans ATCC 44859 after 48 hrs by broth microdilution method; assay type: functional; conditions: ATCC 44859, 48 h; in short: as §1
[16] = tested on: Mycobacterium tuberculosis; assay: Antimycobacterial activity against Mycobacterium tuberculosis H37Rv My 331/88 after 14 days; assay type: functional; conditions: H37Rv My 331/88, 336 h; in short: as §4
Pseudomonas aeruginosa = assay: Antibacterial activity against Pseudomonas aeruginosa CCM 1961 at 500 micromol/L after 24 to 48 hrs by broth microdilution method; assay type: functional, organism-based; in short: as §2
Aspergillus fumigatus [17] = assay: Antifungal activity against Aspergillus fumigatus 231 after 48 hrs by broth microdilution method; assay type: functional; conditions: Aspergillus fumigatus, 231, 48 h; in short: as §1
Nakaseomyces glabratus = assay: Antifungal activity against Candida glabrata 20/I at 500 micromol/L after 24 to 48 hrs by broth microdilution method; assay type: functional, organism-based; in short: as §1
Staphylococcus aureus [18] = assay: Antibacterial activity against Staphylococcus aureus CCM 4516/08 after 24 hrs by broth microdilution method; assay type: functional; conditions: CCM 4516/08, 24 h; in short: as §2
[19] = tested on: Mycobacterium tuberculosis; assay: Antimycobacterial activity against Mycobacterium tuberculosis H37Rv My 331/88 after 21 days; assay type: functional; conditions: H37Rv My 331/88, 504 h; in short: as §4
Aspergillus fumigatus [20] = assay: Antifungal activity against Aspergillus fumigatus 231 after 24 hrs by broth microdilution method; assay type: functional; conditions: Aspergillus fumigatus, 231, 24 h; in short: as §1
Mycobacterium kansasii [21] = assay: Antimycobacterial activity against Mycobacterium kansasii My 235/80 after 7 days; assay type: functional; conditions: My 235/80, 168 h; in short: as §4
Mycobacterium kansasii [22] = assay: Antimycobacterial activity against Mycobacterium kansasii 6509/96 after 7 days; assay type: functional; conditions: 6509/96, 168 h; in short: as §4
Mycobacterium kansasii [23] = assay: Antimycobacterial activity against Mycobacterium kansasii 6509/96 after 21 days; assay type: functional; conditions: 6509/96, 504 h; in short: as §4
HepG2 = assay: Cytotoxicity against human HepG2 cells after 24 hrs by CellTiter assay; assay type: cell-based; conditions: HepG2, 24 h
In short: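 HepG2 cells (passage 27–33) in MEM with 10% FBS, L-glutamine and NEAA, seeded at 1×10^4 per well. Treated next day with compounds at 0.1–100 µM (or 0.1–25 µmol/L), triplicates, <1% DMSO, for 24 h at 37 °C, 5% CO2. MTS reagent added for 2 h, absorbance read at 490 nm. IC50 taken against untreated (100%) and 10% DMSO (0%) controls.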

Klebsiella pneumoniae [24] = assay: Antibacterial activity against ESBL-positive Klebsiella pneumoniae J 14368/08 at 500 micromol/L after 24 to 48 hrs by broth microdilution method; assay type: functional, organism-based; in short: as §2
Mycobacterium kansasii [25] = assay: Antimycobacterial activity against Mycobacterium kansasii My 235/80 after 14 days; assay type: functional; conditions: My 235/80, 336 h; in short: as §4
Candida albicans [26] = assay: Antifungal activity against Candida albicans ATCC 44859 after 24 hrs by broth microdilution method; assay type: functional; conditions: ATCC 44859, 24 h; in short: as §1
Mycobacterium kansasii [27] = assay: Antimycobacterial activity against Mycobacterium kansasii 6509/96 after 14 days; assay type: functional; conditions: 6509/96, 336 h; in short: as §4
Mycobacterium avium [28] = assay: Antimycobacterial activity against isoniazid, rifampicin, ethambutol and ofloxacin-resistant Mycobacterium avium My 330/88 after 14 days; assay type: functional; conditions: My 330/88, 336 h; in short: as §4
Mycobacterium avium [29] = assay: Antimycobacterial activity against isoniazid, rifampicin, ethambutol and ofloxacin-resistant Mycobacterium avium My 330/88 after 21 days; assay type: functional; conditions: My 330/88, 504 h; in short: as §4
[30] = tested on: Staphylococcus epidermidis; assay: Antibacterial activity against Staphylococcus epidermidis H 6966/08 after 24 hrs by broth microdilution method; assay type: functional; conditions: H 6966/08, 24 h; in short: as §2

SMILES	Activity (Candida tropicalis)	Activity (Klebsiella pneumoniae [1])	Activity (Escherichia coli)	MIC80 (Pichia kudriavzevii [2]) [µM]	MIC95 (Staphylococcus aureus [3]) [µM]	MIC50 (Lichtheimia corymbifera [4]) [µM]	MIC80 (Trichosporon asahii [5]) [µM]	MIC50 [6] [µM]	Activity (Enterococcus sp.)	MIC50 [7] [µM]	MIC50 (Lichtheimia corymbifera [8]) [µM]	MIC95 (Staphylococcus aureus [9]) [µM]	MIC80 (Pichia kudriavzevii [10]) [µM]	MIC80 (Trichosporon asahii [11]) [µM]	MIC (Mycobacterium kansasii [12]) [µM]	MIC95 [13] [µM]	MIC95 (Staphylococcus aureus [14]) [µM]	MIC80 (Candida albicans [15]) [µM]	MIC [16] [µM]	Activity (Pseudomonas aeruginosa)	also measured
CCOP(=O)(OCC)Oc1ccc(Br)cc1C(=O)Nc1cccc(Cl)c1	inactive	inactive	inactive	125 (≈ 57.8 µg/mL)	125 (≈ 57.8 µg/mL)	> 500	62.5 (≈ 28.9 µg/mL)	15.6 (≈ 7.23 µg/mL)	inactive	7.81 (≈ 3.61 µg/mL)	> 500	250 (≈ 116 µg/mL)	31.2 (≈ 14.5 µg/mL)	15.6 (≈ 7.23 µg/mL)	8 (≈ 3.7 µg/mL)	250 (≈ 116 µg/mL)	250 (≈ 116 µg/mL)	> 500	4 (≈ 1.85 µg/mL)	inactive	MIC50 (Aspergillus fumigatus [17]): > 500 µM; Activity (Nakaseomyces glabratus): inactive; MIC95 (Staphylococcus aureus [18]): 125 µM (≈ 57.8 µg/mL); MIC [19]: 4 µM (≈ 1.85 µg/mL); MIC50 (Aspergillus fumigatus [20]): > 500 µM; MIC (Mycobacterium kansasii [21]): 4 µM (≈ 1.85 µg/mL); MIC (Mycobacterium kansasii [22]): 4 µM (≈ 1.85 µg/mL); MIC (Mycobacterium kansasii [23]): 8 µM (≈ 3.7 µg/mL); pIC50 (HepG2): 5.19; Activity (Klebsiella pneumoniae [24]): inactive; MIC (Mycobacterium kansasii [25]): 8 µM (≈ 3.7 µg/mL); MIC80 (Candida albicans [26]): > 500 µM; MIC (Mycobacterium kansasii [27]): 8 µM (≈ 3.7 µg/mL); MIC (Mycobacterium avium [28]): 16 µM (≈ 7.4 µg/mL); MIC (Mycobacterium avium [29]): 16 µM (≈ 7.4 µg/mL); MIC95 [30]: 125 µM (≈ 57.8 µg/mL)
CCOP(=O)(OCC)Oc1ccc(Cl)cc1C(=O)Nc1cccc(Cl)c1	inactive	inactive	inactive	> 500	500 (≈ 209 µg/mL)	> 500	> 500	> 500	inactive	> 500	> 500	500 (≈ 209 µg/mL)	> 500	> 500	8 (≈ 3.35 µg/mL)	125 (≈ 52.3 µg/mL)	500 (≈ 209 µg/mL)	> 500	4 (≈ 1.67 µg/mL)	inactive	MIC50 (Aspergillus fumigatus [17]): > 500 µM; Activity (Nakaseomyces glabratus): inactive; MIC95 (Staphylococcus aureus [18]): 500 µM (≈ 209 µg/mL); MIC [19]: 4 µM (≈ 1.67 µg/mL); MIC50 (Aspergillus fumigatus [20]): > 500 µM; MIC (Mycobacterium kansasii [21]): 8 µM (≈ 3.35 µg/mL); MIC (Mycobacterium kansasii [22]): 8 µM (≈ 3.35 µg/mL); MIC (Mycobacterium kansasii [23]): 16 µM (≈ 6.69 µg/mL); pIC50 (HepG2): 5.57; Activity (Klebsiella pneumoniae [24]): inactive; MIC (Mycobacterium kansasii [25]): 8 µM (≈ 3.35 µg/mL); MIC80 (Candida albicans [26]): > 500 µM; MIC (Mycobacterium kansasii [27]): 16 µM (≈ 6.69 µg/mL); MIC (Mycobacterium avium [28]): 16 µM (≈ 6.69 µg/mL); MIC (Mycobacterium avium [29]): 16 µM (≈ 6.69 µg/mL); MIC95 [30]: 125 µM (≈ 52.3 µg/mL)
